Assay [1] concerns normal human dermal fibroblast (HDF) cells. The assay is described as follows: MTT cytotoxicity assay, normal HDF cells. The format is cell-based. Particulars: 48 h, read-out: In vitro antiproliferative effects (IC50) HDF. The essentials:
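Cells came from the National Cell Bank of Iran and were grown in RPMI-1640 or DMEM with 10% FBS at 37 °C, 5% CO2 and 100% humidity. Test compounds in 0.1% DMSO (n = 3) were incubated 48 h, then MTT for 3 h, with formazan OD read at 570 nm. Controls were 0.1% DMSO (negative) and etoposide (positive). IC50 came from dose–response curves, mean ± SE of at least three independent experiments.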
A general note: Tetrazolium dyes change colour on reduction, which living cells bring about.

The test system of assay [2] is Panc-1 cells. Briefly: Annexin V-FITC/PI dual staining flow cytometry apoptosis assay. The format is cell-based, human. The note with it: Panc-1, treated at IC50 concentration, 48 h. The essentials:
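Panc-1 cells were seeded, held overnight at 37 °C under 5% CO2, then exposed to test compound for 48 h. Untreated cells were the negative control. Cells were trypsinized, washed twice in PBS, pelleted at 1200 rpm and resuspended in binding buffer. Labelled annexin V and propidium iodide were added, and cells were incubated 15 min at room temperature in the dark. Flow cytometry followed.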

In assay [3] the test system is Panc-1 cells. Briefly: Cell cycle analysis by PI staining flow cytometry. Particulars: Panc-1, IC50 concentration, 48 h; control 1.82%. The format is cell-based, human.
Assay [4] deals with caspase-3, cleaved-caspase-3, pro-caspase-3 in Panc-1 cells. Briefly: Western blot analysis of caspase-3 proteins. The format is cell-based, human. Particulars: Panc-1, IC50 concentration, 48 h. In a few lines:
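Panc-1 cells were exposed to test compound and harvested after 48 h. Lysates were prepared in lysis buffer, and protein was quantified by Bradford assay. Proteins were separated on 15% SDS-PAGE, transferred to PVDF and probed with primary and secondary antibodies. β-actin was the loading control. Bands were detected by chemiluminescence and imaged.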
On the technique in general: Immunoblotting shows a protein as a band on a membrane.

With `O=c1[nH]nc(O)c2c(-c3cccc([N+](=O)[O-])c3)c3n(c12)CCn1cccc1-3` [7m, 11-Hydroxy-12-(3-nitrophenyl)-5,6-dihydropyrrolo[2″,1″:3′,4′]pyrazino[1′,2′:1,5] pyrrolo[2,3-d]pyridazin-8(9H)-one], the concentration for half-maximal inhibition (IC50) in assay [1] is > 100 µM. The “necrosis (Q1)” value in the assay on Panc-1 cells [2] (control 0.586) is reported as 0.851%. Also, in the assay with Panc-1 cells [2] (control 4.12), the “early apoptosis (Q3)” value is on record as 5.56% and the “late apoptosis (Q2)” value stood at 5.45%. Further, the “live cells (Q4)” value in the assay on Panc-1 cells [2] (control 91.2) was determined as 88.1%. The “cell apoptosis (total apoptotic cells)” value with Panc-1 cells [2] (untreated cells 8.24%) stood at 11.01%. In addition, in the assay with Panc-1 cells [3], the “proportion of cells in the sub-G1 phase” value is given as 5.47%. Moreover, in assay [4], the caspase-3 protein level entry is “downregulation” and the pro-caspase-3 protein level entry is listed as “remained unchanged”.

For orientation: IC50 means the midpoint of a concentration-inhibition curve.
